Three compounds from paper PMC4902112 (Biochemistry, 2009) can be followed below.

Assay [1] deals with T1, human tear lipocalin (TL) (Homo sapiens, UniProt P31025, W35Y). Nature of the assay: fluorescence enhancement and blue shift on binding. As to conditions: TL 4 μM, DAUDA 2 μM, 10 mM sodium phosphate, pH 7.3; fluorescent probe.
Assay [2] concerns the target T1, human tear lipocalin (TL). Nature of the assay: DAUDA fluorescence displacement. The class given is binding.
In assay [3] the target is human tear lipocalin (TL) (Homo sapiens, UniProt P31025, L123W/W35Y). Nature of the assay: Trp fluorescence titration, one-site fit. The class given is binding. The method, boiled down:
(§1)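 Recombinant human TL single-Trp mutants: native Trp replaced by Tyr, one site changed to Trp. Expressed in E. coli BL21(DE3); purified by gel filtration and DEAE chromatography. About 14 μM protein in 10 mM sodium phosphate, pH 7.3, at room temperature, titrated with palmitic acid or its spin-labeled analogue. 2 min equilibration per addition. Excitation 295 nm, emission read at λmax. One-site fit gave apparent Kd and stoichiometry.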

For assay [4], the target named is human tear lipocalin (TL) (Homo sapiens, UniProt P31025, I75W/W35Y). In words: Trp fluorescence titration, one-site fit. The class given is binding. The method, boiled down: as §1
human tear lipocalin (TL) (Homo sapiens, UniProt P31025, I75W/W35Y), sequence (P31025 19-176 W35Y/I75W): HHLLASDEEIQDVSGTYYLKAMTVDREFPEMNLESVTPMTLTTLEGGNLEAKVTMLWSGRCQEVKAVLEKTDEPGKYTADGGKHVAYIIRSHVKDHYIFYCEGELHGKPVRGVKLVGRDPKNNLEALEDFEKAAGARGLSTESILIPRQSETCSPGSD
The target in assay [5] is human tear lipocalin (TL) (Homo sapiens, UniProt P31025, I106W/W35Y). Nature of the assay: Trp fluorescence titration, one-site fit. The class given is binding. In a few lines: as §1
human tear lipocalin (TL) (Homo sapiens, UniProt P31025, I106W/W35Y), sequence (P31025 19-176 W35Y/I106W): as the sequence (P31025 19-176 W35Y/I75W) above, with W57I, I88W counted along it
In assay [6] the target is human tear lipocalin (TL) (Homo sapiens, UniProt P31025, L67W/W35Y). Nature of the assay: Trp fluorescence titration, one-site fit. The class given is binding. In a few lines: as §1
human tear lipocalin (TL) (Homo sapiens, UniProt P31025, L67W/W35Y), sequence (P31025 19-176 W35Y/L67W): as the sequence (P31025 19-176 W35Y/I75W) above, with L49W, W57I counted along it
In assay [7] the target is human tear lipocalin (TL) (Homo sapiens, UniProt P31025, C119W/W35Y). Nature of the assay: Trp fluorescence titration, one-site fit. The class given is binding. In a few lines: as §1
human tear lipocalin (TL) (Homo sapiens, UniProt P31025, C119W/W35Y), sequence (P31025 19-176 W35Y/C119W): as the sequence (P31025 19-176 W35Y/I75W) above, with W57I, C101W counted along it
Assay [8] concerns the target human tear lipocalin (TL) (Homo sapiens, UniProt P31025, M40W/W35Y). In words: Trp fluorescence titration, one-site fit. The class given is binding. In a few lines: as §1
Assay [9] addresses human tear lipocalin (TL) (Homo sapiens, UniProt P31025, G121W/W35Y). In words: Trp fluorescence titration, one-site fit. The class given is binding. The method, boiled down: as §1
For assay [10], the target named is human tear lipocalin (TL) (Homo sapiens, UniProt P31025, L86W/W35Y). In words: Trp fluorescence titration, one-site fit. The class given is binding. The method, boiled down: as §1
human tear lipocalin (TL) (Homo sapiens, UniProt P31025, L86W/W35Y), sequence (P31025 19-176 W35Y/L86W): as the sequence (P31025 19-176 W35Y/I75W) above, with W57I, L68W counted along it
The target of assay [11] is human tear lipocalin (TL) (Homo sapiens, UniProt P31025, W35Y/Y115W). In words: Trp fluorescence titration, one-site fit. The class given is binding. The method, boiled down: as §1
human tear lipocalin (TL) (Homo sapiens, UniProt P31025, W35Y/Y115W), sequence (P31025 19-176 W35Y/Y115W): as the sequence (P31025 19-176 W35Y/I75W) above, with W57I, Y97W counted along it
For assay [12], the target named is human tear lipocalin (TL) (Homo sapiens, UniProt P31025, T55W/W35Y). Nature of the assay: Trp fluorescence titration, one-site fit. It counts as binding. In a few lines:
as §1

T1 sequence (P31025 19-176 W35Y): as the sequence (P31025 19-176 W35Y/I75W) above, with W57I counted along it
human tear lipocalin (TL) (Homo sapiens, UniProt P31025, L123W/W35Y), sequence (P31025 19-176 W35Y/L123W): as the sequence (P31025 19-176 W35Y/I75W) above, with W57I, L105W counted along it
human tear lipocalin (TL) (Homo sapiens, UniProt P31025, T55W/W35Y), sequence (P31025 19-176 W35Y/T55W): as the sequence (P31025 19-176 W35Y/I75W) above, with T37W, W57I counted along it
human tear lipocalin (TL) (Homo sapiens, UniProt P31025, G121W/W35Y), sequence (P31025 19-176 W35Y/G121W): as the sequence (P31025 19-176 W35Y/I75W) above, with W57I, G103W counted along it
human tear lipocalin (TL) (Homo sapiens, UniProt P31025, M40W/W35Y), sequence (P31025 19-176 W35Y/M40W): as the sequence (P31025 19-176 W35Y/I75W) above, with M22W, W57I counted along it

Take `CN(C)c1cccc2c(S(=O)(=O)NCCCCCCCCCCC(=O)O)cccc12` [DAUDA, 11-((5-dimethylaminonaphthalene-1-sulfonyl)amino)undecanoic acid]: the “fluorescence enhancement and blue shift on binding” value in [1] was “DAUDA increases significantly and exhibits a blue shift ... when bound to TL”.
Consider `CCCCCCCCCCCC(=O)O` [LA], for which the IC50 in assay [2] was found to be 12600 nM.
As to `CCCCCCCCCCCCCCCC(=O)O` [PA], the Kd in [3] was determined as 500 ± 100 nM; in [4], 500 ± 100 nM; in assay [5], 500 ± 200 nM; in [6] it was 2300 ± 200 nM; in assay [7] it was 2800 ± 500 nM; in assay [8] it was 900 ± 200 nM. Moreover, the Kd in [9] was 300 ± 100 nM; in [10] it was 300 ± 100 nM; in [11], 400 ± 100 nM; in [12] it was 5800 ± 600 nM. This compound yielded an IC50 in assay [2] of 2300 nM.
